Here are results for ten compounds from ChEMBL document CHEMBL1781999, “Lead optimization of aryl and aralkyl amine-based triazolopyrimidine inhibitors of Plasmodium falciparum dihydroorotate dehydrogenase with antimalarial activity in mice” (J Med Chem, 2011).

One data set concerns Plasmodium falciparum. Briefly: Antimalarial activity against Plasmodium falciparum 3D7 infected in human A positive erythrocytes by [3H]hypoxanthine uptake assay in presence of serum in medium. It is filed as functional, organism-based. The method in brief:
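Growth read by [3H]-hypoxanthine uptake. Each concentration run in quadruplicate and fitted to a four-parameter variable-slope log[I]-response model for 50% growth inhibition.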

Data set [1] is described as follows: Partition coefficient, log D of the compound at pH 7.4 by UV-HPLC analysis. As to conditions: octanol/water.
The nature of data set [2]: Aqueous solubility of the compound in phosphate buffer at pH 6.5. It is filed as physicochemical. The method in brief: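 Non-equilibrium solubility. Concentrated DMSO stocks were diluted into pH 6.5 phosphate buffer (final DMSO 1% v/v) and precipitation was monitored by nephelometry. Solubility is given as the concentration range just before a turbidity signal rose above background.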

A short description of data set [3]: (§1) Plasma protein binding in human by albumin chromatographic method. Format: ADME, cell-free. The note with it: read-out: PPB (converted).
Another data set concerns Liver microsomes. Briefly: (§2) Intrinsic clearance in human liver microsome assessed per mg of protein at 1 uM after 60 mins by LC-MS analysis. It is filed as ADME. The note with it: microsomes, 1 h, 1 µM. The method in brief:
(§3)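 Microsomal stability. Compound at 1 μM with liver microsomes (0.4 mg/mL protein) in 0.1 M phosphate pH 7.4 at 37 °C. Started with an NADPH-regenerating system plus MgCl2; controls lacked NADPH. Quenched with cold acetonitrile at time points up to 60 min. Parent loss measured by LC-MS and fitted to exponential decay to give CLint.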
Background: Liver microsomes are vesicles of endoplasmic reticulum, rich in cytochrome P450 enzymes.

The next data set has as its system Liver. Briefly: Intrinsic clearance in mouse liver microsome assessed per mg of protein at 1 uM after 60 mins by LC-MS analysis. Format: ADME. The note with it: microsomes, 1 h. The method in brief: as §3
Data set [4] relates to Mus musculus. Nature of the data set: Cmax in Swiss mouse at 20 mg/kg, po measured after 24 hrs by LC-MS analysis. It is filed as ADME, organism-based. The arrangement: dose 20 mg/kg, route oral. The note with it: in vivo. The essentials: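 Non-fasted male Swiss outbred mice given a single oral gavage dose in 0.5% w/v sodium carboxymethylcellulose, 0.5% v/v benzyl alcohol, 0.4% v/v Tween 80. One mouse per time point, cardiac blood under isoflurane, sampling to 24 h. Plasma stabilized, acetonitrile-precipitated, quantified by LC-MS against blank-plasma standards; Cmax read from concentration-time profile.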

Data set [5] concerns Mus musculus. Nature of the data set: Toxicity in Swiss mouse assessed as adverse effect at 20 mg/kg, po measured after 24 hrs. It is filed as organism-based. The note with it: in vivo. On the set-up: dose 20 mg/kg, route oral.
Data set [6] in a line: Inhibition of His6-tagged recombinant Plasmodium berghei dihydroorotate dehydrogenase expressed in Escherichia coli using L-dihydroorotate as substrate after 5 to 10 mins by DCIP dye-based assay.
Data set [7] addresses T1, Dihydroorotate dehydrogenase (Plasmodium falciparum, UniProt Q54A96).
T1 sequence (Q54A96 whole entry): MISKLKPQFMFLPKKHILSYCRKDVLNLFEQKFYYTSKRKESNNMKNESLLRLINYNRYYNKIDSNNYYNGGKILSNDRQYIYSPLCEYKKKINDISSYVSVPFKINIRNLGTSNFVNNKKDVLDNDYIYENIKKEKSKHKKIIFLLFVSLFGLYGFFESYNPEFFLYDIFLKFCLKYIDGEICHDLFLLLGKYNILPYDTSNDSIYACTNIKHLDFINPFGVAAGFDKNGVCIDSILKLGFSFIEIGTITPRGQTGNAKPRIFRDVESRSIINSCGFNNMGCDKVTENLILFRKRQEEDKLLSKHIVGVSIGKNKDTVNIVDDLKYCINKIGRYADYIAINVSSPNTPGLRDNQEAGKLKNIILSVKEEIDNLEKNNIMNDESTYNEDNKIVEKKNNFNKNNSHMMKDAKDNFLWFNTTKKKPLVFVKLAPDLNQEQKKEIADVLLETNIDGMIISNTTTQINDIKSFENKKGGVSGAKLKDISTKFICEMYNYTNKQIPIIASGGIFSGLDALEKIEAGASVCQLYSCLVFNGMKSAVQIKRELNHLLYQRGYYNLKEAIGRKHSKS
Briefly: Inhibition of His6-tagged recombinant Plasmodium falciparum dihydroorotate dehydrogenase expressed in Escherichia coli using L-dihydroorotate as substrate after 5 to 10 mins by DCIP dye-based assay.

The nature of data set [8]: as §2. Format: ADME, microsomes. As to conditions: liver microsomes. The essentials: as §3
A short description of data set [9]: Inhibition of His6-tagged recombinant Plasmodium berghei dihydroorotate dehydrogenase expressed in Escherichia coli using L-dihydroorotate as substrate after 10 to 15 mins by DCIP dye-based assay. The note with it: in the assay text read “5 to 10 mins” for “10 to 15 mins”. The essentials:
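Truncated soluble enzyme lacking the N-terminal membrane domain. Final concentrations: 0.2 mM L-dihydroorotate, 0.02 mM CoQD, 0.12 mM DCIP. Reaction started with 10 nM enzyme and read at 600 nm for 5–10 min at 20 °C. Inhibitor 0.01–100 μM in 3-fold steps, in triplicate. IC50 from a three-parameter fit of vi/vo from initial rates.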

Data set [10] has as its system Mus musculus. Briefly: Time duration above 1 uM plasma concentration in Swiss mouse at 20 mg/kg, po. It is filed as ADME, organism-based. On the set-up: dose 20 mg/kg, route oral. As to conditions: in vivo. The essentials: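 Non-fasted male Swiss outbred mice given a single gavage dose in suspension (0.5% Na-CMC, 0.5% benzyl alcohol, 0.4% Tween 80). One mouse per time point; blood taken by cardiac puncture under isoflurane into stabilizer over 24 h. Plasma measured by LC-MS; time above 1 μM read directly from the concentration-time profile.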

Data set [11] in a line: Antimalarial activity against Plasmodium berghei ANKA NK65 infected in po dosed Swiss Webster mouse assessed as reduction of parasitemia level administered qd for 4 days measured 24 hrs after last dose by light microscopic analysis. Format: functional.
Data set [12] addresses Dihydroorotate dehydrogenase (quinone), mitochondrial (Homo sapiens, UniProt Q02127). Briefly: Inhibition of His6-tagged recombinant human dihydroorotate dehydrogenase expressed in Escherichia coli using L-dihydroorotate as substrate after 5 to 10 mins by DCIP dye-based assay.
The next data set deals with Plasma. The description is as §1. Format: ADME, cell-free.
The nature of data set [13]: Antimalarial activity against Plasmodium berghei ANKA NK65 infected in Swiss Webster mouse assessed as reduction of parasitemia level at 2 mg/kg, po qd administered for 4 days measured 24 hrs after last dose by light microscopic analysis. Format: functional. On the set-up: scale not given: the % may be the effect or the level left. The method in brief:
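Female Swiss Webster mice, 8-10 weeks old (20-22 g), infected intraperitoneally with 2 × 10^7 P. berghei NK65 ANKA-infected erythrocytes. Oral doses in CMC vehicle (200 μL), first given 3 h post-infection, then at 24, 48 and 72 h. Parasitemia followed daily from 24 h by light microscopy at 1000× oil immersion, counting ≥10 fields of >100 erythrocytes. Mice losing ≥20% body weight were euthanized.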

[14] abbreviates: phosphate buffer, read-out: solubility.

Values after ≈ are worked out from the molar mass of the structure shown.

Chain of Dihydroorotate dehydrogenase (quinone), mitochondrial (Q02127 whole entry): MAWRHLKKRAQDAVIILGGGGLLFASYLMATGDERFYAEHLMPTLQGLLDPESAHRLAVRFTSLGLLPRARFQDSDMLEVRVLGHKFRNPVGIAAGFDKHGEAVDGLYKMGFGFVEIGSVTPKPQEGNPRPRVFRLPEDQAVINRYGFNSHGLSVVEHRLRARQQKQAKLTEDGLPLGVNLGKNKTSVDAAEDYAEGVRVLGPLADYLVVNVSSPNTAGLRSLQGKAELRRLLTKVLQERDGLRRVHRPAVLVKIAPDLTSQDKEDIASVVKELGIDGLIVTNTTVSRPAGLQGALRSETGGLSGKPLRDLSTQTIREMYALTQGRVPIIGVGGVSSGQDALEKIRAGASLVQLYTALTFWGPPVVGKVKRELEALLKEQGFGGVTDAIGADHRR

Take `Cc1cc(Nc2ccc(C(C)(C)C)c(F)c2)n2ncnc2n1`: the EC50 in the data set on Plasmodium falciparum came to 97 nM. This compound also registered a logD in [1] of 3.5. In data set [2] (buffer), the solubility was < 2.7 µM. For the same compound, the fraction unbound in [3] was 0.036. Moreover, the results for the CL with Liver microsomes and with Liver were 32 µL/min/mg and 68 µL/min/mg, respectively. The peak level in the data set with Mus musculus [4] (Cmax) was 250 nM. In the data set with Mus musculus [5], the Activity entry was “Non-toxic”. Further, the IC50 is 110 nM in data set [6] and 35 nM in data set [7].
With `Cc1cc(Nc2ccc(C(F)(F)F)cc2)n2ncnc2n1`, in data set [1], the logD was found to be 2.5. Moreover, in [2] (setting [14]), the solubility was found to be 21 µM (≈ 6.16 µg/mL). Besides, the fraction unbound in [3] was 0.131. Besides, the microsomal CLint at 1 µM in [8] is 8 µL/min/mg.
Turning to `Cc1cc(NC2CCc3ccccc3C2)n2ncnc2n1` (stereo not drawn), the IC50 in data set [9] amounted to 2300 nM; in data set [7], 540 nM. The EC50 with Plasmodium falciparum amounted to 1800 nM. The logD in data set [1] was determined as 2.9. Also, the solubility in data set [2] (buffer) is > 358 µM. Also, the results for the CL with Liver microsomes and in the data set on Liver were < 5 µL/min/mg and 35 µL/min/mg, respectively. Also, the Cmax in the data set with Mus musculus [4] worked out at 7800 nM. Besides, in the data set on Mus musculus [10], the Time turned out to be 6 h. For the same compound, the Activity result in the data set with Mus musculus [5] is listed as “Non-toxic”.
As for `C[C@H]1[C@H](OC(=O)CCC(=O)O)O[C@@H]2O[C@@]3(C)CC[C@H]4[C@H](C)CC[C@@H]1[C@@]24OO3` [ARTESUNATE], the median effective dose (ED50) in data set [11] worked out at 5.9 mg/kg.
For `OC(c1cc(C(F)(F)F)nc2c(C(F)(F)F)cccc12)C1CCCCN1` (stereo not drawn) [MEFLOQUINE], the ED50 in data set [11] is 3.8 mg/kg.
For `Cc1cc(Nc2ccc(C(C)C)cc2)n2ncnc2n1`, the figures for the IC50 in data set [9], in data set [12] and in data set [7] were 880 nM, > 100 µM and 220 nM, respectively. Also, in the data set on Plasmodium falciparum, the EC50 turned out to be 780 nM. The logD in [1] was 3. In data set [2] (setting [14]), the solubility was 47 µM (≈ 12.6 µg/mL). In addition, in data set [3], the fraction unbound is 0.087. Besides, the CL in the data set with Liver microsomes came to 30 µL/min/mg; with Liver, 241 µL/min/mg. In addition, the concentration in the data set on Mus musculus [4] peaked (Cmax) at 800 nM. Also, the Activity result with Mus musculus [5] is reported as “Non-toxic”.
For `Cc1cc(Nc2ccc3c(c2)CCCC3)n2ncnc2n1`, the IC50 in data set [9] was 190 nM; in data set [12] it was > 100 µM. Besides, the EC50 in the data set with Plasmodium falciparum was 160 nM. Also, in data set [1], the logD came to 3.4. The solubility in data set [2] (setting [14]) came out at 89 µM (≈ 24.9 µg/mL). In addition, in data set [3], the fraction unbound was 0.045. Moreover, the CL in the data set on Liver microsomes is 72 µL/min/mg; in the data set with Liver, 361 µL/min/mg. The same compound displayed a Cmax with Mus musculus [4] of 2200 nM. The compound further yielded a Time in the data set on Mus musculus [10] of 1 h. Besides, the Activity entry with Mus musculus [5] was “Non-toxic”.
Consider `O=C1C(O)=C([C@H]2CC[C@H](c3ccc(Cl)cc3)CC2)C(=O)c2ccccc21` [ATOVAQUONE], for which the EC50 in the data set on Plasmodium falciparum turned out to be 1.5 nM. The compound further had a PPB with Plasma of 87%.
In the data set on Plasma, `CCN(CC)CCCC(C)Nc1ccnc2cc(Cl)ccc12` (stereo not drawn) [CHLOROQUINE] gave a PPB of 87%. Also, the ED50 in data set [11] stood at 1.8 mg/kg. The Activity in data set [13] is on record as 50%.
As to `Cc1cc(Nc2ccc3sccc3c2)n2ncnc2n1`, the IC50 was 600 nM in data set [9] and 90 nM in data set [7]. For the same compound, in the data set on Plasmodium falciparum, the concentration for a half-maximal effect (EC50) is 66 nM. The compound also displayed a logD in [1] of 2.6. Moreover, the solubility in [2] (setting [14]) turned out to be 22 µM (≈ 6.19 µg/mL). The fraction unbound in [3] was 0.102. In addition, the results for the CL in the data set on Liver microsomes and in the data set on Liver were 64 µL/min/mg and 162 µL/min/mg, respectively. Moreover, the Cmax with Mus musculus [4] turned out to be 400 nM. Besides, the Activity entry in the data set on Mus musculus [5] is “Non-toxic”.

As usually defined, the EC50 is the concentration giving half of the maximal effect. In general, logD refers to lipophilicity at a set pH, counting ionised and neutral species. Broadly, the solubility is how much of the substance goes into solution per volume. A word on the Cmax: it is the peak of the concentration-time curve. For orientation: IC50 means the concentration that gives 50% inhibition. Usually microsomal CLint stands for a measure of how fast metabolising enzymes remove a compound, apart from limits set by blood flow. By ED50 is commonly meant the midpoint of the dose-response relation.
